Measurements as given in ChEMBL document CHEMBL1130352, “3-[[(4-Aryl-1-piperazinyl)alkyl]cyclohexyl]-1H-indoles as dopamine D2 partial agonists and autoreceptor agonists” (J Med Chem, 1997).
Activity calls are given as the source filed them. The calls are words filed in the database; no cut-off is given here.

Experiments:
D(2) dopamine receptor [1] = biological target: T1, D(2) dopamine receptor (Rattus norvegicus, UniProt P61169); experiment: In vitro binding affinity for dopamine receptor D2 on rat striatal membranes by [3H]spiperone displacement.; set-up: species or system Striatum, Membrane
Procedure, shortened: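 Displacement of [3H]spiperone (0.2 nM final) from rat striatal membranes; nonspecific binding defined with 1 μM (+)-butaclamol. IC50 determined, reported as Ki.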

[2] = Decrease in squirrel monkey striatal dopamine overflow measured via in vivo microdialysis after administering a dose of 3 mg/kg intraperitoneally; assay type: functional; set-up: scale not given: the % may be the effect or the level left; conditions: route intraperitoneal
[3] = Inhibition of sidman avoidance in squirrel monkey after peroral administration; assay type: functional; conditions: po
Procedure, shortened: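 Squirrel monkeys dosed orally; conditioned (Sidman) avoidance recorded for 6 h. Effect expressed as percent avoidance responding relative to control performance over the 4 h of peak effect; ED50 in mg/kg po.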

Rattus norvegicus [4] = organism: Rattus norvegicus; experiment: Inhibition of spontaneous locomotor activity after peroral injection into rat; assay type: functional
Procedure, shortened: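 Rats dosed orally before a 30 min test in darkened cylindrical photobeam chambers. Percent inhibition of activity relative to vehicle-treated rats; ED50 with 95% confidence range from three to six doses, 6–18 animals per dose.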

D(2) dopamine receptor [5] = biological target: T1, D(2) dopamine receptor; experiment: Binding affinity was determined in vitro on rat striatum using [3H]N-propylnorapomorphine against Dopamine receptor D2; assay type: tissue-based
Procedure, shortened: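 Rat striatal membranes; [3H]-NPA agonist radioligand at 0.35 nM final, labelling high-affinity state D2 sites; nonspecific binding defined with 2 μM (+)-butaclamol. IC50 determined by displacement, reported as Ki (nM).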

Rattus norvegicus [6] = experiment: Percent reversal of DOPA levels in the striatum of gamma-butyrolactone-treated rats at 10 mg/kg by intraperitoneal route; assay type: functional
Procedure, shortened: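 Male Long Evans rats received 10 mg/kg ip 1 h before sacrifice, with GBL (750 mg/kg ip) and NSD 1015 (100 mg/kg ip) 30 min before sacrifice. Striatal DOPA was quantified by HPLC-electrochemical detection and expressed as percent reversal between GBL + NSD 1015 (0%) and vehicle + NSD 1015 (100%) controls; n = 4-5 rats.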

Rattus norvegicus [7] = organism: Rattus norvegicus; experiment: Compound was evaluated for ability to reverse gamma-butyrolactone (GBL)-induced sunthesis of DOPA in rat corpus striatum; assay type: functional
Procedure, shortened: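 Male Long Evans rats dosed 1 h before sacrifice; GBL 750 mg/kg ip plus NSD 1015 100 mg/kg ip given 30 min before sacrifice. Striatal DOPA measured by HPLC with electrochemical detection. ED50 read graphically as the dose giving 50% reversal of the GBL-induced rise in DOPA accumulation; 0% = GBL + NSD 1015, 100% = vehicle + NSD 1015.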

Mus musculus [8] = experiment: In vivo inhibition of locomotor activity in mice following i.p. administration.; assay type: functional; conditions: ip
Procedure, shortened: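 Mice dosed ip, then immediately tested for 1 h in darkened cylindrical photobeam chambers. Activity expressed as percent inhibition versus vehicle-treated mice. ED50 with 95% confidence range from three to six doses, 6–18 animals per dose.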

Mus musculus [9] = experiment: Inhibition of apomorphine-induced climbing in mice after intraperitoneal injection; assay type: functional; conditions: ip
Procedure, shortened: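 Mice received apomorphine 1 mg/kg sc and returned to cages. Test compound or vehicle given ip 5 min later, and climbing scored 10 min after that; ED50 in mg/kg ip.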

D(3) dopamine receptor = D(3) dopamine receptor (Homo sapiens, UniProt P35462); experiment: In vitro binding affinity towards human recombinant Dopamine receptor D3 receptor expressed in CHO-K1 cells was determined using [3H]spiperone as radioligand
D(4) dopamine receptor = biological target: T2, D(4) dopamine receptor (Homo sapiens, UniProt P21917); experiment: In vitro binding affinity towards human recombinant Dopamine receptor D4 expressed in CHO-K1 cells was determined using [3H]spiperone as radioligand; assay type: cell-based
T2 sequence (P21917 whole entry): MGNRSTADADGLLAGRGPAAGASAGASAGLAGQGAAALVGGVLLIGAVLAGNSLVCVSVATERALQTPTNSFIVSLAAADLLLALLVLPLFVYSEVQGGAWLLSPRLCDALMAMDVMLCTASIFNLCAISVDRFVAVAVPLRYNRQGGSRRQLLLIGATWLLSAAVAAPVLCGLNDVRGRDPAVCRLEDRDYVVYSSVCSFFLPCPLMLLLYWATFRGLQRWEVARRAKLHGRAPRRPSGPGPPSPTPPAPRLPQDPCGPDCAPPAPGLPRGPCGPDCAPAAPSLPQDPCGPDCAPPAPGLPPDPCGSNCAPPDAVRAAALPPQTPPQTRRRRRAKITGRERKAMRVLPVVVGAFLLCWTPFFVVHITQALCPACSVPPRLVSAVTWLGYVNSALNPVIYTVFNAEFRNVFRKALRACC
Procedure, shortened: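 CHO K1 cells stably transfected with human recombinant DA D4.2 receptor subtype; membranes incubated with [3H]spiperone (0.2 nM final); Ki values determined.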

Rattus norvegicus [10] = experiment: Decrease of rat striatal dopamine overflow after intraperitoneal injection of 10 mg/kg measured via in vivo microdialysis; assay type: functional; set-up: scale not given: the % may be the effect or the level left
Procedure, shortened: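 Adult male Sprague-Dawley rats (200-250 g) under urethane in a stereotaxic frame, with a 4 mm probe in striatum perfused with artificial CSF at 2 μL/min. Dialysate collected every 20 min and assayed for catecholamines by HPLC-electrochemical detection, after 10 mg/kg ip; n = 4.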

Rattus norvegicus [11] = experiment: Stereotypy in rats (intraperitoneal); assay type: functional; conditions: ip
Procedure, shortened: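 A trained observer rated rats for repetitive sniffing, licking and gnawing, 30 s per rat; a behaviour counted only if continuously present for at least 15 s. Rats observed 1 h after the test compound, then given the D1 agonist SKF 38393 and observed for another hour.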

Rattus norvegicus [12] = experiment: Decrease in dopamine neuronal firing rate in rats after intraperitoneal injection of 2.5 mg/kg; assay type: functional; set-up: scale not given: the % may be the effect or the level left
Rattus norvegicus [13] = experiment: Inhibition of spontaneous locomotor activity after intraperitoneal injection into rat at 30 mg/kg; assay type: functional; conditions: ip
Rattus norvegicus [14] = experiment: Inhibition of spontaneous locomotor activity after intraperitoneal injection into rat at 3 mg/kg; assay type: functional; conditions: ip
Rattus norvegicus [15] = organism: Rattus norvegicus; experiment: Inhibition of spontaneous locomotor activity after peroral injection into rat; Stimulation of locomotory activity; assay type: functional, organism-based
Rattus norvegicus [16] = experiment: Percent reversal of DOPA synthesis in the striatum of gamma-butyrolactone-treated rats at 10 mg/kg by intraperitoneal route; Increase; assay type: functional, organism-based; set-up: dose 10 mg/kg
Procedure, shortened: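 Male Long Evans rats given compound ip 1 h before sacrifice; GBL (750 mg/kg ip) plus NSD 1015 (100 mg/kg ip) 30 min before sacrifice. Striatal DOPA measured by HPLC with electrochemical detection. Result given as percent reversal between the GBL + NSD 1015 control (0%) and the vehicle + NSD 1015 control (100%); n = 4–5 animals.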

T1 sequence (P61169 whole entry): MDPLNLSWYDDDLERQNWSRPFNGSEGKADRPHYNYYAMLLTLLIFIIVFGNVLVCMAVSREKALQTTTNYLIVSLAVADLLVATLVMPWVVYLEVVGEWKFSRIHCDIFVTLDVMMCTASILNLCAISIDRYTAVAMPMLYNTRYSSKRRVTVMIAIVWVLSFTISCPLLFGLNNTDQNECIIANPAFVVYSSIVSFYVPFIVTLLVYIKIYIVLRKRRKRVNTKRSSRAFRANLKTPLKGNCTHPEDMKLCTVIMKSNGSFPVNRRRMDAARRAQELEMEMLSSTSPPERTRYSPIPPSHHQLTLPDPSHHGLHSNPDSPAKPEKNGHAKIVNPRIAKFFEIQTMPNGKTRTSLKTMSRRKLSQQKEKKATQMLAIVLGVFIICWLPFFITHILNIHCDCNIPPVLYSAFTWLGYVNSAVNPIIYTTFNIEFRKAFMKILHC
Sequence of D(3) dopamine receptor (P35462 whole entry): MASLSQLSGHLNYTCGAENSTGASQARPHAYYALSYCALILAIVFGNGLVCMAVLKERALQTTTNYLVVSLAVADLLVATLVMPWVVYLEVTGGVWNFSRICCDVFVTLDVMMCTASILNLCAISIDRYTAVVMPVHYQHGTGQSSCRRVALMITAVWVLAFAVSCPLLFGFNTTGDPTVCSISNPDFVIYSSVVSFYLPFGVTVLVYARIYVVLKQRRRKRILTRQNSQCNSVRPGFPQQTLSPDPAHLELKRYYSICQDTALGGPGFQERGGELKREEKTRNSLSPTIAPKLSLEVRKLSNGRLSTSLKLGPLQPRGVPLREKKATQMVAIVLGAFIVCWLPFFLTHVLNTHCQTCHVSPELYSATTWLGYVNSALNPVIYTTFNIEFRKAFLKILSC

SMILES	Ki (D(2) dopamine receptor [1]) [nM]	ED50 (Rattus norvegicus [4]) [mg/kg]	Reversal (Rattus norvegicus [6]) [%]	ED50 (Mus musculus [8]) [mg/kg]	further results
C1=C(c2ccccc2)CC[C@H](CCN2CCN(c3ccccn3)CC2)C1	412	–	–	–	–
c1ccc(N2CCN(CC[C@H]3CC[C@H](c4c[nH]c5ccccc54)CC3)CC2)nc1	50	4.8	44	1.4	Activity [2]: 38%; ED50 [3]: 1 mg/kg; Ki (D(2) dopamine receptor [5]): 2.6 nM; ED50 (Rattus norvegicus [7]): 6.6 mg/kg; ED50 (Mus musculus [9]): > 30 mg/kg; Ki (D(3) dopamine receptor): 29 nM; Ki (D(4) dopamine receptor): 73 nM; Activity (Rattus norvegicus [10]): 33%; ED50 (Rattus norvegicus [11]): > 24 mg/kg; Activity (Rattus norvegicus [12]): 100%
Oc1ccc2[nH]cc(CCCCN3CC=C(c4ccccc4)CC3)c2c1 [ROXINDOLE]	14	47.6	70	0.25	–
C1=C(c2ccccc2)CCN(CC[C@H]2CC[C@@H](c3c[nH]c4ccccc43)CC2)C1	28	–	5	10.5	–
Fc1ccc(N2CCN(CC[C@H]3CC[C@H](c4c[nH]c5ccccc54)CC3)CC2)cc1	645	–	–	> 30	–
c1ccc(N2CCN(C[C@H]3CC[C@@H](c4c[nH]c5ccccc54)CC3)CC2)nc1	122	–	–	1.2	inhibition in vivo at 30 mg/kg (Rattus norvegicus [13]): 1.8%; inhibition in vivo at 3 mg/kg (Rattus norvegicus [14]): 57%
COc1ccc2[nH]cc([C@H]3CC[C@H](CCN4CCN(c5ccccn5)CC4)CC3)c2c1	29	> 30	88	2.2	–
Oc1ccc2[nH]cc([C@H]3CC[C@H](CCN4CCN(c5ccccn5)CC4)CC3)c2c1	8.6	> 30	25	0.6	–
c1ccc(N2CCN([C@H]3CC[C@H](c4c[nH]c5ccccc54)CC3)CC2)nc1	457	13.7	38	1.2	–
C1=C(c2c[nH]c3ccccc23)CCC(CCN2CCN(c3ccccn3)CC2)C1 (centres undefined)	270	–	–	–	–
c1ccc(N2CCN(C[C@H]3CC[C@H](c4c[nH]c5ccccc54)CC3)CC2)nc1	85	8.8	81	2.3	–
c1cnc(N2CCN(CC[C@H]3CC[C@H](c4c[nH]c5ccccc54)CC3)CC2)nc1	161	18.6	34	3.3	–
Cn1cc([C@H]2CC[C@H](CCN3CCN(c4ccccn4)CC3)CC2)c2ccccc21	83	–	–	> 30	–
Fc1ccc2[nH]cc([C@H]3CC[C@H](CCN4CCN(c5ccccn5)CC4)CC3)c2c1	110	–	100	9	ED50 (Rattus norvegicus [15]): Stimulant
C1=C(c2cccs2)CCN(CC[C@H]2CC[C@H](c3c[nH]c4ccccc43)CC2)C1	630	–	–	11.6	–
c1ccc(N2CCN(CC[C@H]3CC[C@H](c4c[nH]c5ccccc54)CC3)CC2)cc1	124	–	–	13.9	Reversal (Rattus norvegicus [16]): inactive
c1ccc(N2CCN(CC[C@H]3CC[C@@H](c4c[nH]c5ccccc54)CC3)CC2)nc1	139	12.2	60	4.7	–
c1ccc(N2CCN([C@H]3CC[C@@H](c4c[nH]c5ccccc54)CC3)CC2)nc1	–	–	–	> 30	–
C1=C(c2ccccc2)CCN(CC[C@H]2CC[C@H](c3c[nH]c4ccccc43)CC2)C1	8.7	> 30	–	7.2	Reversal (Rattus norvegicus [16]): inactive
